Test results reported in ChEMBL document CHEMBL2046322, “Discovery of 1,3-Diaminobenzenes as Selective Inhibitors of Platelet Activation at the PAR1 Receptor” (ACS Med Chem Lett, 2012).
In brackets after ≈: the same amount, converted by molar mass. Activity calls are given as the source filed them. The rule behind the calls is not given here.

Experiments:
[1] = target: T1, Proteinase-activated receptor 1 (Homo sapiens) (UniProt P25116); assay: Inhibition of SFLLRN-NH2-stimulated PAR1-mediated platelet activation in […] assessed as surface expression of P-selectin at 10 uM after 20 mins by flow cytometry; format: cell-based
T1 sequence (whole entry): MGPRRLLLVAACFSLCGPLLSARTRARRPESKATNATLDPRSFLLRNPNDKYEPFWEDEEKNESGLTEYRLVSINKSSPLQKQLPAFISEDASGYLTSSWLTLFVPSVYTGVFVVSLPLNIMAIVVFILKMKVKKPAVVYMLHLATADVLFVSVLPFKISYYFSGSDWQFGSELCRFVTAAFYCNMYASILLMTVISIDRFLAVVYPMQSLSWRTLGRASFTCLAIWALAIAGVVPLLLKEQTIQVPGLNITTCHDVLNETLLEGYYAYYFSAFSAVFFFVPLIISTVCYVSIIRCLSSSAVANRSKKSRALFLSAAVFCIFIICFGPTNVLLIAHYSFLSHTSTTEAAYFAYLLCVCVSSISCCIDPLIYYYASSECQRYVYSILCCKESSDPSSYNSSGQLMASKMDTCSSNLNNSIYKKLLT

[2] = target: T1, Proteinase-activated receptor 1 (Homo sapiens); conditions: Plasma, 3 uM
[3] = target: T1, Proteinase-activated receptor 1 (Homo sapiens); conditions: Plasma, 3 uM; remark: listed apart in the source
[4] = test system: Plasma; assay: Metabolic stability in mouse plasma assessed as compound remaining at 5 uM after 5 hrs; format: ADME, cell-free
Summary of the method: (§1)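 Compound incubated in human or mouse plasma; stability reported as percent remaining after 5 h.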

[5] = Solubility of the compound in phosphate buffered saline; format: physicochemical; conditions: buffer
[6] = test system: Plasma; assay: Metabolic stability in human plasma assessed as compound remaining at 5 uM after 5 hrs; format: ADME, cell-free; summary of the method: as §1
[7] = target: T1, Proteinase-activated receptor 1 (Homo sapiens); conditions: 3 uM
[8] = target: T1, Proteinase-activated receptor 1 (Homo sapiens); conditions: 3 uM; remark: listed apart in the source
[9] = target: T1, Proteinase-activated receptor 1 (Homo sapiens); conditions: Plasma, 3 uM; remark: listed apart in the source
[10] = target: T2, Proteinase-activated receptor 1 (Homo sapiens, UniProt P25116); assay: Inhibition of SFLLRN-NH2-stimulated PAR1-mediated platelet activation in […] assessed as surface expression of P-selectin after 20 mins by flow cytometry; design: species or system Plasma
T2 sequence (P25116 whole entry): T1 sequence (whole entry)

[11] = target: T1, Proteinase-activated receptor 1 (Homo sapiens); conditions: Plasma, 3 uM; remark: listed apart in the source
[12] = target: T1, Proteinase-activated receptor 1 (Homo sapiens); conditions: 3 uM; remark: listed apart in the source
[13] = target: T1, Proteinase-activated receptor 1 (Homo sapiens); conditions: 3 uM; remark: listed apart in the source
[14] = target: cGMP-inhibited 3',5'-cyclic phosphodiesterase 3A (Homo sapiens) (UniProt Q14432); assay: Inhibition of PDE3A
Sequence of cGMP-inhibited 3',5'-cyclic phosphodiesterase 3A (Homo sapiens) (Q14432 whole entry): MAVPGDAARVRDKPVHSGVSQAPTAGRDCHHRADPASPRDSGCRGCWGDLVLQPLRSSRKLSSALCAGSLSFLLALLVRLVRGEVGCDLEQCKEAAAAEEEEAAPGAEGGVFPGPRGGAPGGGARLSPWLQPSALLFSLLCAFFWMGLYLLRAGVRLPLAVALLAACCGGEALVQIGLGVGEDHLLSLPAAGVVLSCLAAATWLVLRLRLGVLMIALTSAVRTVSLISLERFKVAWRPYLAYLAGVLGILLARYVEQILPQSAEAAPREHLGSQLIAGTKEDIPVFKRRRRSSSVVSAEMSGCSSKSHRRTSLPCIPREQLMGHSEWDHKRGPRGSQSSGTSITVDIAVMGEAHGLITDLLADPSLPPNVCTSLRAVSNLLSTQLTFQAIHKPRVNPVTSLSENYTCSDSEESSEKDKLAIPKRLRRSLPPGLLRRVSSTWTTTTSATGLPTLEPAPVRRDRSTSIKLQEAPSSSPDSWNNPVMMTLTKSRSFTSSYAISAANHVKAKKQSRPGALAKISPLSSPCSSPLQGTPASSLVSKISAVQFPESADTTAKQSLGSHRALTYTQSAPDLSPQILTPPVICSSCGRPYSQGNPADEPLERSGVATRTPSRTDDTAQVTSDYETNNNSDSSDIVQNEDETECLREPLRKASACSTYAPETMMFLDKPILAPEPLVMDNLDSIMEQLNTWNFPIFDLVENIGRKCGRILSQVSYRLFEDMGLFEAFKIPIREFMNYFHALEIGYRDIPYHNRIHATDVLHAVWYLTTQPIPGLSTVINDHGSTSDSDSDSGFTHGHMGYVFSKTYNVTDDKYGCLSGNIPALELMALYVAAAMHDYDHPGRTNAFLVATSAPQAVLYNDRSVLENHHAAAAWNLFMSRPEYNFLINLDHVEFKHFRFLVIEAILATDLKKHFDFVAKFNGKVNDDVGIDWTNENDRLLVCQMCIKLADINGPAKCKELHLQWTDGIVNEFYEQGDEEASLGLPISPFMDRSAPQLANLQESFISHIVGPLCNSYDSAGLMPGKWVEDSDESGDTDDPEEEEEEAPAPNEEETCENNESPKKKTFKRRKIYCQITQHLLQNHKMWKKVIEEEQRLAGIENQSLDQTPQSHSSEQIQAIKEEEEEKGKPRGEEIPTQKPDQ

[15] = test system: Plasma; assay: Plasma protein binding in human; format: ADME, cell-free
[16] = target: T1, Proteinase-activated receptor 1 (Homo sapiens); conditions: 3 uM; remark: listed apart in the source

Q: For `CCCC(=O)Nc1cccc(NC(=O)c2ccccc2Br)c1`, which inhibition [1] is on record?
A: > 99%

Q: What about the inhibition [2] of the same compound?
A: inactive

Q: What about the inhibition [3] of the same compound?
A: inactive

Q: What about the Stability [4] of the same compound?
A: 2%

Q: And the solubility [5]?
A: 40 µM (≈ 14.4 µg/mL)

Q: What about the Stability [6] of the same compound?
A: 80%

Q: And the inhibition [7]?
A: Active

Q: What about the inhibition [8] of the same compound?
A: Active

Q: And the inhibition [9]?
A: inactive

Q: And the IC50 [10]?
A: 260 nM

Q: What about the inhibition [11] of the same compound?
A: inactive

Q: What about the inhibition [12] of the same compound?
A: inactive

Q: And the inhibition [13]?
A: inactive

Q: And the inhibition [14]?
A: inactive

Q: And the PPB [15]?
A: 97%

Q: And the inhibition [16]?
A: inactive
